B1: Osa-1-4 twister ribozyme (parent)
chain: CCGCCUAACACUGCCAAUGCCGGUCCCAAGCCCGGAUAAAAGUGGAGGGGGCGG

Variants of: B1
Experiment: self-cleavage, relative activity (ratio to wild type); higher = more cleavage; co-transcriptional
Summary of the method: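 Values are relative activity: the fraction cleaved, normalised to wild type. A doped DNA template for a 54-nucleotide twister ribozyme from Oryza sativa had 97 % wild-type base and 1 % of each other base at the 48 positions downstream of the cleavage site. The RNA was transcribed in vitro for 2 h at 37 °C so that it could cleave itself co-transcriptionally, then sequenced deeply, with cleavage status scored from the presence or absence of upstream sequence in reads.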

Variant	self-cleavage
G47A U24A	0.04
G47A U24G	0.02
G47A U24C	0.04
G47U U18C	0.24
G47U U18A	0.28
G47U U18G	0.57
G48C G54U	0.2
G48C G54A	0.11
G48C G54C	0.1
G49A G50U	0.23
G49A G50C	0.22
G49A G50A	0.27
G49A G53C	0.05
G49A G53A	0.11
G49A G53U	0.09
G48C U43G	0.07
G48C U43A	0.08
G48C U43C	0.07
G49A U18C	0.16
G49A U18A	0.16
G49A U18G	0.29
G50A G51U	0.16
G50A G51A	0.5
G50A G51C	0.12

Variant	self-cleavage
G50A U43G	0.15
G50A U43C	0.35
G50A U43A	0.38
G48U G51U	0.07
G48U G51A	0.11
G48U G51C	0.04
G47A G51U	0.09
G47A G51C	0.05
G47A G51A	0.12
G49A	0.26
G49C	0.07
G49U	0.23
G48C G50U	0.1
G48C G50C	0.1
G48C G50A	0.3
G48U G53A	0.1
G48U G53U	0.08
G48U G53C	0.06
G47C U24C	0.04
G47C U24A	0.03
G47C U24G	0.01
G50A G54U	0.96
G50A G54A	0.97
G50A G54C	0.99

Variant	self-cleavage
G50C U12C	0.34
G50C U12G	0.17
G50C U12A	0.35
G50A G53A	0.94
G50A G53C	0.32
G50A G53U	0.9
G50U G53U	0.37
G50U G53C	0.09
G50U G53A	0.61
G47U	0.42
G47C	0.17
G49U G54A	0.1
G49U G54C	0.06
G49U G54U	0.26
G47C G48U	0.03
G47C G48A	0.04
G47C G48C	0.05
G50C U43A	0.75
G50C U43C	0.45
G50C U43G	0.36
G48C U37G	0.16
G48C U37A	0.08
G48C U37C	0.1
G49C U24G	0.01

Variant	self-cleavage
G49C U24C	0.05
G49C U24A	0.03
G47C G50U	0.07
G47C G50A	0.13
G47C G50C	0.08
G50C U37G	1.04
G50C U37A	0.78
G50C U37C	1.05
G50C G54C	0.1
G50C G54U	0.32
G50C G54A	0.15
G48U G54C	0.1
G48U G54A	0.11
G48U G54U	0.34
G49U G51U	0.12
G49U G51A	0.32
G49U G51C	0.06
G47U G54U	0.46
G47U G54C	0.32
G47U G54A	0.28
G50A U37C	0.84
G50A U37A	0.38
G50A U37G	0.74
G50A U18A	0.61

Variant	self-cleavage
G50A U18C	0.45
G50A U18G	0.79
G49C U43G	0.04
G49C U43C	0.1
G49C U43A	0.08
G48C U24G	0.01
G48C U24A	0.04
G48C U24C	0.04
G48U G50C	0.07
G48U G50U	0.07
G48U G50A	0.21
G50C U24C	0.11
G50C U24G	0.02
G50C U24A	0.08
G50C U18G	0.75
G50C U18C	0.95
G50C U18A	0.95
G49A U43C	0.07
G49A U43G	0.08
G49A U43A	0.08
G47C U12A	0.06
G47C U12G	0.06
G47C U12C	0.05
G47U G49U	0.05

Variant	self-cleavage
G47U G49A	0.05
G47U G49C	0.04
G48U U37G	0.11
G48U U37A	0.05
G48U U37C	0.09
G48U G49A	0.04
G48U G49U	0.05
G48U G49C	0.03
G48U U18G	0.13
G48U U18C	0.08
G48U U18A	0.07
G49U U43G	0.06
G49U U43A	0.08
G49U U43C	0.04
G50U G54C	0.15
G50U G54U	0.52
G50U G54A	0.79
G48C G49C	0.07
G48C G49U	0.04
G48C G49A	0.05
G47A U18G	0.56
G47A U18C	0.22
G47A U18A	0.33
G49U G50U	0.21

Variant	self-cleavage
G49U G50C	0.31
G49U G50A	0.5
G49U U12G	0.07
G49U U12C	0.04
G49U U12A	0.09
G47C U43A	0.1
G47C U43G	0.07
G47C U43C	0.08
G49A U37A	0.13
G49A U37G	0.27
G49A U37C	0.19
G47U U24A	0.05
G47U U24C	0.03
G47U U24G	0.02
G48A G50A	0.16
G48A G50C	0.09
G48A G50U	0.09
G47A U37A	0.28
G47A U37C	0.44
G47A U37G	0.62
G48C U12C	0.05
G48C U12G	0.07
G48C U12A	0.07
G49A U24G	0.01

Variant	self-cleavage
G49A U24C	0.05
G49A U24A	0.05
G47C U37C	0.15
G47C U37A	0.09
G47C U37G	0.21
G48A U43C	0.06
G48A U43A	0.06
G48A U43G	0.06
G47A U43C	0.09
G47A U43G	0.1
G47A U43A	0.11
G47C U18C	0.1
G47C U18G	0.24
G47C U18A	0.12
G49C G54C	0.05
G49C G54A	0.06
G49C G54U	0.08
G47C G51U	0.05
G47C G51A	0.09
G47C G51C	0.05
G47U G51U	0.08
G47U G51A	0.09
G47U G51C	0.05
G49A U12G	0.06

Variant	self-cleavage
G49A U12C	0.05
G49A U12A	0.08
G48A G51C	0.04
G48A G51A	0.1
G48A G51U	0.05
G49U U18C	0.16
G49U U18G	0.29
G49U U18A	0.15
G48C U18G	0.1
G48C U18C	0.1
G48C U18A	0.09
G47A G54A	0.18
G47A G54U	0.34
G47A G54C	0.15
G47U G53C	0.06
G47U G53U	0.1
G47U G53A	0.18
G47C G54C	0.13
G47C G54U	0.24
G47C G54A	0.14
G50U U12A	0.82
G50U U12C	0.62
G50U U12G	0.47
G47U G50A	0.19

Variant	self-cleavage
G47U G50C	0.07
G47U G50U	0.1
G49A G54U	0.39
G49A G54C	0.11
G49A G54A	0.15
G47U U43C	0.08
G47U U43G	0.07
G47U U43A	0.1
G48A G49U	0.04
G48A G49C	0.03
G48A G49A	0.05
G50U U18A	0.89
G50U U18C	0.97
G48U U12G	0.05
G48U U12C	0.04
G48U U12A	0.07
G50C G53C	0.06
G50C G53U	0.11
G50C G53A	0.11
G47A U12A	0.08
G47A U12G	0.06
G47A U12C	0.07
G50C G51U	0.32
G50C G51C	0.08

Variant	self-cleavage
G50C G51A	0.71
G48A G53A	0.11
G48A G53U	0.09
G48A G53C	0.07
G47C G49U	0.03
G47C G49A	0.05
G47C G49C	0.06
G49U U24G	0.02
G49U U24A	0.04
G49U U24C	0.04
G49C G51U	0.08
G49C G51C	0.04
G49C G51A	0.12
G47C G53U	0.08
G47C G53A	0.1
G47C G53C	0.06
G49A G51A	0.33
G49A G51U	0.15
G49A G51C	0.09
G47U G48U	0.05
G47U G48C	0.05
G47U G48A	0.04
G48C G51C	0.04
G48C G51A	0.11

Variant	self-cleavage
G48C G51U	0.06
G48U U24G	0.01
G48U U24C	0.03
G48U U24A	0.03
G48A U12G	0.04
G48A U12C	0.04
G48A U12A	0.07
G49C G53A	0.06
G49C G53U	0.05
G49C G53C	0.03
G48A U37C	0.11
G48A U37G	0.16
G48A U37A	0.06
G49U G53U	0.07
G49U G53A	0.07
G49U G53C	0.04
G49C U37A	0.05
G49C U37G	0.08
G49C U37C	0.07
G49C U12G	0.06
G49C U12C	0.04
G49C U12A	0.08
G48A U18A	0.09
G48A U18C	0.1

Variant	self-cleavage
G48A U18G	0.13
G49C G50U	0.14
G49C G50C	0.17
G49C G50A	0.2
G50A U24G	0.02
G50A U24C	0.64
G50A U24A	0.6
G47A G53U	0.08
G47A G53C	0.06
G47A G53A	0.13
G48A G54A	0.15
G48A G54C	0.15
G48A G54U	0.37
G49C U18G	0.09
G49C U18A	0.05
G49C U18C	0.05
G50C	1.03
G50U	1.02
G50A	0.76
G48C G53A	0.09
G48C G53U	0.07
G48C G53C	0.05
G48U U43C	0.05
G48U U43G	0.04

Variant	self-cleavage
G48U U43A	0.05
G50A U12G	0.11
G50A U12C	0.37
G50A U12A	0.44
G47U U12G	0.05
G47U U12C	0.07
G47U U12A	0.07
G49U U37G	0.3
G49U U37C	0.18
G49U U37A	0.12
G48U	0.1
G48C	0.12
G48A	0.14
G50U G51C	0.11
G50U G51A	0.66
G50U G51U	0.57
G47U U37C	0.37
G47U U37A	0.23
G47U U37G	0.51
G48A U24C	0.04
G48A U24A	0.05
G48A U24G	0.01
